# How the values were obtained:
# Format in all cases: functional
# [1] = tested on: Fusarium oxysporum; experiment: Antimicrobial activity against Fusarium oxysporum MTCC 284 at 100 ug/ml after 48 hrs by disc diffusion method; conditions: MTCC 284, 48 h, read-out: DIZ
# Method in brief: (§1)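 Agar diffusion read-out is the diameter of the inhibition zone in mm. Each test was run in six replicates and reported as mean ± standard deviation, taken from at least three determinations.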
# [2] = tested on: Fusarium verticillioides; experiment: Antimicrobial activity against Fusarium moniliforme MTCC 156 at 100 ug/ml after 48 hrs by disc diffusion method; conditions: MTCC 156, 48 h, read-out: DIZ; method in brief: as §1
# [3] = tested on: Fusarium verticillioides; experiment: Antimicrobial activity against Fusarium moniliforme MTCC 156 at 50 ug/ml after 48 hrs by disc diffusion method; conditions: MTCC 156, 48 h, read-out: DIZ; method in brief: as §1
# [4] = tested on: Klebsiella pneumoniae; experiment: Antimicrobial activity against Klebsiella pneumoniae MTCC 3384 after 24 hrs by microdilution method; conditions: MTCC 3384, 24 h
# Method in brief: (§2)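 The minimal inhibitory concentration was determined by dilution, alongside minimal bactericidal concentration for bacterial strains and minimal fungicidal concentration for fungal strains. Tests were run in six replicates, and the value is the mean of at least three determinations.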
# [5] = tested on: Klebsiella pneumoniae; experiment: Antimicrobial activity against Klebsiella pneumoniae MTCC 3384 at 100 ug/ml after 24 hrs by disc diffusion method; conditions: MTCC 3384, 24 h, read-out: DIZ; method in brief: as §1
# [6] = tested on: Fusarium oxysporum; experiment: Antimicrobial activity against Fusarium oxysporum MTCC 284 after 48 hrs by microdilution method; conditions: MTCC 284, 48 h; method in brief: as §2
# [7] = tested on: Staphylococcus aureus; experiment: Antimicrobial activity against Staphylococcus aureus MTCC 96 at 100 ug/ml after 24 hrs by disc diffusion method; conditions: MTCC 96, 24 h, read-out: DIZ; method in brief: as §1
# [8] = tested on: Aspergillus flavus; experiment: Antimicrobial activity against Aspergillus flavus MTCC 873 at 50 ug/ml after 48 hrs by disc diffusion method; conditions: MTCC 873, 48 h, read-out: DIZ; method in brief: as §1
# [9] = tested on: Escherichia coli; experiment: Antimicrobial activity against Escherichia coli MTCC 724 after 24 hrs by microdilution method; conditions: MTCC 724, 24 h; method in brief: as §2
# [10] = tested on: Escherichia coli; experiment: Antimicrobial activity against Escherichia coli MTCC 724 at 100 ug/ml after 24 hrs by disc diffusion method; conditions: MTCC 724, 24 h, read-out: DIZ; method in brief: as §1
# [11] = tested on: Klebsiella pneumoniae; experiment: Antimicrobial activity against Klebsiella pneumoniae MTCC 3384 at 50 ug/ml after 24 hrs by disc diffusion method; conditions: MTCC 3384, 24 h, read-out: DIZ; method in brief: as §1
# [12] = tested on: Bacillus cereus; experiment: Antimicrobial activity against Bacillus cereus MTCC 8372 at 100 ug/ml after 24 hrs by disc diffusion method; conditions: MTCC 8372, 24 h, read-out: DIZ; method in brief: as §1
# [13] = tested on: Aspergillus niger; experiment: Antimicrobial activity against Aspergillus niger MTCC 281 at 100 ug/ml after 48 hrs by disc diffusion method; conditions: MTCC 281, 48 h, read-out: DIZ; method in brief: as §1
# [14] = tested on: Bacillus cereus; experiment: Antimicrobial activity against Bacillus cereus MTCC 8372 at 50 ug/ml after 24 hrs by disc diffusion method; conditions: MTCC 8372, 24 h, read-out: DIZ; method in brief: as §1
# [15] = tested on: Escherichia coli; experiment: Antimicrobial activity against Escherichia coli MTCC 724 at 50 ug/ml after 24 hrs by disc diffusion method; conditions: MTCC 724, 24 h, read-out: DIZ; method in brief: as §1
# [16] = tested on: Fusarium verticillioides; experiment: Antimicrobial activity against Fusarium moniliforme MTCC 156 after 48 hrs by microdilution method; conditions: MTCC 156, 48 h; method in brief: as §2
# [17] = tested on: Aspergillus flavus; experiment: Antimicrobial activity against Aspergillus flavus MTCC 873 at 100 ug/ml after 48 hrs by disc diffusion method; conditions: MTCC 873, 48 h, read-out: DIZ; method in brief: as §1
# [18] = tested on: Aspergillus flavus; experiment: Antimicrobial activity against Aspergillus flavus MTCC 873 after 48 hrs by microdilution method; conditions: MTCC 873, 48 h; method in brief: as §2
# [19] = tested on: Staphylococcus aureus; experiment: Antimicrobial activity against Staphylococcus aureus MTCC 96 at 50 ug/ml after 24 hrs by disc diffusion method; conditions: MTCC 96, 24 h, read-out: DIZ; method in brief: as §1
# [20] = tested on: Aspergillus niger; experiment: Antimicrobial activity against Aspergillus niger MTCC 281 at 50 ug/ml after 48 hrs by disc diffusion method; conditions: MTCC 281, 48 h, read-out: DIZ; method in brief: as §1
# [21] = tested on: Fusarium oxysporum; experiment: Antimicrobial activity against Fusarium oxysporum MTCC 284 at 50 ug/ml after 48 hrs by disc diffusion method; conditions: MTCC 284, 48 h, read-out: DIZ; method in brief: as §1
# [22] = tested on: Aspergillus niger; experiment: Antimicrobial activity against Aspergillus niger MTCC 281 after 48 hrs by microdilution method; conditions: MTCC 281, 48 h; method in brief: as §2
# [23] = tested on: Bacillus cereus; experiment: Antimicrobial activity against Bacillus cereus MTCC 8372 after 24 hrs by microdilution method; conditions: MTCC 8372, 24 h; method in brief: as §2
# [24] = tested on: Staphylococcus aureus; experiment: Antimicrobial activity against Staphylococcus aureus MTCC 96 after 24 hrs by microdilution method; conditions: MTCC 96, 24 h; method in brief: as §2
MIC [4] [µg/mL],MIC [6] [µg/mL],MIC [9] [µg/mL],MIC [16] [µg/mL],Compound,zone of inhibition at 100 µg/mL [1] [mm],zone of inhibition at 100 µg/mL [2] [mm],zone of inhibition at 50 µg/mL [3] [mm],MBC [4] [µg/mL],zone of inhibition at 100 µg/mL [5] [mm],MFC [6] [µg/mL],zone of inhibition at 100 µg/mL [7] [mm],zone of inhibition at 50 µg/mL [8] [mm],MBC [9] [µg/mL],zone of inhibition at 100 µg/mL [10] [mm],zone of inhibition at 50 µg/mL [11] [mm],zone of inhibition at 100 µg/mL [12] [mm],zone of inhibition at 100 µg/mL [13] [mm],zone of inhibition at 50 µg/mL [14] [mm],zone of inhibition at 50 µg/mL [15] [mm],MFC [16] [µg/mL],further results
45,50,45,50,COc1ccc(-c2nnc(-c3c(-c4ccccc4)nn(-c4ccccc4)c3C)o2)cc1,12,11,9,240,11,280,12,8,235,12,9,12,12,5,8,290,zone of inhibition at 100 µg/mL [17]: 14 mm; MFC [18]: 270 µg/mL; MIC [18]: 45 µg/mL; zone of inhibition at 50 µg/mL [19]: 6 mm; zone of inhibition at 50 µg/mL [20]: 6 mm; zone of inhibition at 50 µg/mL [21]: 8 mm; MFC [22]: 275 µg/mL; MIC [22]: 45 µg/mL; MBC [23]: 220 µg/mL; MIC [23]: 35 µg/mL; MBC [24]: 225 µg/mL; MIC [24]: 35 µg/mL
25,40,25,55,COc1cc(-c2nn(-c3ccccc3)c(C)c2-c2nnc(-c3ccccc3)o2)cc(OC)c1OC,10,10,5,175,10,290,26,6,170,17,6,22,20,11,12,300,zone of inhibition at 100 µg/mL [17]: 12 mm; MFC [18]: 275 µg/mL; MIC [18]: 45 µg/mL; zone of inhibition at 50 µg/mL [19]: 10 mm; zone of inhibition at 50 µg/mL [20]: 10 mm; zone of inhibition at 50 µg/mL [21]: 8 mm; MFC [22]: 220 µg/mL; MIC [22]: 30 µg/mL; MBC [23]: 160 µg/mL; MIC [23]: 20 µg/mL; MBC [24]: 155 µg/mL; MIC [24]: 20 µg/mL
20,40,20,55,COc1cc(-c2nnc(-c3c(-c4ccccc4)nn(-c4ccccc4)c3C)o2)cc(OC)c1OC,10,10,7,160,20,275,12,4,150,32,10,13,12,4,20,300,zone of inhibition at 100 µg/mL [17]: 13 mm; MFC [18]: 275 µg/mL; MIC [18]: 45 µg/mL; zone of inhibition at 50 µg/mL [19]: 5 mm; zone of inhibition at 50 µg/mL [20]: 5 mm; zone of inhibition at 50 µg/mL [21]: 8 mm; MFC [22]: 275 µg/mL; MIC [22]: 40 µg/mL; MBC [23]: 230 µg/mL; MIC [23]: 35 µg/mL; MBC [24]: 250 µg/mL; MIC [24]: 40 µg/mL
30,40,35,55,Cc1c(-c2nnc(-c3ccc(Cl)cc3)o2)c(-c2ccccc2)nn1-c1ccccc1,8,8,6,220,12,275,10,14,235,12,6,8,24,4,10,300,zone of inhibition at 100 µg/mL [17]: 16 mm; MFC [18]: 230 µg/mL; MIC [18]: 30 µg/mL; zone of inhibition at 50 µg/mL [19]: 5 mm; zone of inhibition at 50 µg/mL [20]: 9 mm; zone of inhibition at 50 µg/mL [21]: 4 mm; MFC [22]: 215 µg/mL; MIC [22]: 25 µg/mL; MBC [23]: 240 µg/mL; MIC [23]: 40 µg/mL; MBC [24]: 250 µg/mL; MIC [24]: 45 µg/mL

# From ChEMBL document CHEMBL3098013, “Novel pyrazole integrated 1,3,4-oxadiazoles: synthesis, characterization and antimicrobial evaluation” (2014)
